Measurements as given in ChEMBL document CHEMBL2202988, “D-amino acid based protein arginine deiminase inhibitors: Synthesis, pharmacokinetics, and in cellulo efficacy” (ACS Med Chem Lett, 2012).
Calls of active or inactive are those of the source. The calls are words filed in the database; no cut-off is given here.

Assays:
MDA-MB-231 [1] = test: Antiproliferative activity against human MDA-MB-231 cells assessed as decrease in Ki-67 level; format: functional, cell-based
In short: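 MDA-MB-231 triple-negative breast cancer cells (PAD1-overexpressing) treated at 100, 200 and 400 μM. Ki-67 levels assessed 96 h after administration. Tunicamycin served as the positive control for cell cycle arrest.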

MDA-MB-231 [2] = test: Induction of apoptosis in human MDA-MB-231 cells assessed as caspase-3 activity at 100 to 400 uM; format: functional, cell-based
In short: (§1)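 MDA-MB-231 cells given inhibitor at 100, 200 and 400 μM; caspase 3 activity measured 96 h after administration.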

MDA-MB-231 [3] = test: Antiproliferative activity against human MDA-MB-231 cells assessed as Ki-67 level at 100 to 400 uM; format: functional, cell-based
In short: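 MDA-MB-231 triple-negative breast cancer cells (PAD1-overexpressing) exposed to inhibitor at 100, 200 and 400 μM; Ki-67 level taken as the proliferation read-out; tunicamycin at increasing amounts served as positive control for cell-cycle arrest.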

MDA-MB-231 [4] = test: Cytotoxicity against human MDA-MB-231 cells assessed as cell viability at 400 uM after 96 hrs by trypan blue assay; format: functional, cell-based
In short: (§2)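 MDA-MB-231 breast cancer cells (PAD1-overexpressing) exposed to inhibitor at 100, 200 and 400 μM; percent viability and cell number read 96 h after addition.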

MDA-MB-231 [5] = test: Cytotoxicity against human MDA-MB-231 cells assessed as decrease in cell number at 400 uM after 96 hrs by trypan blue assay; format: functional, cell-based; in short: as §2
Mus musculus [6] = test: Toxicity in po dosed C57BL/6J mouse; format: organism-based; conditions: in vivo
In short: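 Mice (n = 10 per group) were dosed per os at varying doses up to 150 mg/kg. Percent change in total body weight was tracked to 96 h, along with observable signs of toxicity. MTD was taken as the highest dose causing no weight loss or significant toxicity signs. Weight change was tested for significance (P < 0.05).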

Mus musculus [7] = test: Toxicity in C57BL/6J mouse assessed as change in body weight at 5 to 150 mg/kg, po after 1 to 96 hrs; format: organism-based; set-up: route oral; conditions: in vivo
In short: (§3)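 Oral dosing of mice (n = 10) at varying doses up to 150 mg/kg; percent change in body weight followed to 96 h, significance at P <0.05.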

[8] = Drug level in C57Bl/6 mouse serum at 10 mg/kg, ip after 4 hrs by LC-MS/MS analysis; format: ADME, organism-based; set-up: dose 10 mg/kg, route intraperitoneal; conditions: read-out: Drug uptake
In short: (§4)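 Mice dosed by iv (2.5 or 10 mg/kg) or ip (10 mg/kg) injection; serum/plasma drug levels measured over time up to 4 h, plotted as mean levels.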

[9] = Drug level in C57Bl/6 mouse serum at 2.5 mg/kg, iv after 4 hrs by LC-MS/MS analysis; format: ADME, organism-based; set-up: dose 2.5 mg/kg, route intravenous; conditions: read-out: Drug uptake; in short: as §4
[10] = Drug level in C57Bl/6 mouse serum at 2.5 mg/kg, iv after 2 hrs by LC-MS/MS analysis; format: ADME, organism-based; set-up: dose 2.5 mg/kg, route intravenous; conditions: read-out: Drug uptake; in short: as §4
Liver = test: Half life in mouse liver microsomes; format: ADME, Microsome
In short: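 Stability assessed by incubation with murine hepatic microsomes; half-life derived from compound remaining over time.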

MDA-MB-231 [11] = test: Induction of apoptosis in human MDA-MB-231 cells assessed as increase in caspase-3 activity; format: functional, cell-based; in short: as §1
MDA-MB-231 [12] = test: Cytotoxicity against human MDA-MB-231 cells assessed as decrease in cell viability at 200 to 400 uM after 96 hrs by trypan blue assay; format: functional, cell-based; in short: as §2
Mus musculus [13] = test: Toxicity in C57BL/6J mouse assessed as bloody stools at 150 mg/kg, po; format: organism-based; set-up: dose 150 mg/kg, route oral; conditions: in vivo
In short: (§5)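 Mice dosed per os at graded levels up to 150 mg/kg; observable physiological signs (shaking, anxiety, hunching, heavy breathing, stool changes, diarrhea) recorded after treatment, with monitoring over the following days.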

Mus musculus [14] = test: Toxicity in C57BL/6J mouse assessed as heavy breathing at 150 mg/kg, po after 1 to 4 hrs; format: organism-based; set-up: dose 150 mg/kg, route oral; conditions: in vivo; in short: as §5
Mus musculus [15] = test: Toxicity in C57BL/6J mouse assessed as hunching at 150 mg/kg, po after 1 to 4 hrs; format: organism-based; set-up: dose 150 mg/kg, route oral; conditions: in vivo; in short: as §5
Mus musculus [16] = test: Drug metabolism in C57Bl/6 mouse at 10 mg/kg, ip measured within 4 hrs by LC-MS/MS analysis; format: ADME, organism-based; set-up: dose 10 mg/kg, route intraperitoneal; conditions: in vivo; in short: as §4
Mus musculus [17] = test: Drug metabolism in C57Bl/6 mouse at 10 mg/kg, iv measured within 2 hrs by LC-MS/MS analysis; format: ADME, organism-based; set-up: dose 10 mg/kg, route intravenous; conditions: in vivo; in short: as §4
Mus musculus [18] = test: Toxicity in C57BL/6J mouse assessed as loss in body weight at 100 to 150 mg/kg, po after 96 hrs; format: organism-based; set-up: dose 100-150 mg/kg, route oral; conditions: in vivo; in short: as §3
Mus musculus [19] = test: Toxicity in C57BL/6J mouse assessed as anxiety at 150 mg/kg, po after 1 to 4 hrs; format: organism-based; set-up: dose 150 mg/kg, route oral; conditions: in vivo; in short: as §5
Mus musculus [20] = test: Toxicity in C57BL/6J mouse assessed as occurrence of diarrhea at 150 mg/kg, po after 2 to 3 days; format: organism-based; set-up: dose 150 mg/kg, route oral; conditions: in vivo; in short: as §5
Mus musculus [21] = test: Toxicity in C57BL/6J mouse assessed as body shaking at 150 mg/kg, po after 1 to 4 hrs; format: organism-based; set-up: dose 150 mg/kg, route oral; conditions: in vivo; in short: as §5

Row | SMILES | Activity (MDA-MB-231 [3]) | Activity (MDA-MB-231 [5]) | MTD (Mus musculus [6]) | Activity (Mus musculus [7]) | t1/2 (Liver) | Activity (MDA-MB-231 [11]) | Activity (MDA-MB-231 [12]) | further results
1 | CC(=O)N[C@H]1[C@@H](O[C@@H]2O[C@H](CC(O)[C@H]3O[C@@H](n4ccc(=O)[nH]c4=O)[C@H](O)[C@@H]3O)[C@H](O)[C@H](O)[C@H]2NC(=O)/C=C/CC(C)C)O[C@H](CO)[C@@H](N)[C@@H]1O (some centres not stated) |  |  |  |  |  |  |  | Activity (MDA-MB-231 [1]): Active
2 | N=C(CF)NCCC[C@@H](NC(=O)c1ccccc1C(=O)O)C(N)=O | inactive | inactive | > 150 mg/kg | Non-toxic |  |  |  | Activity (MDA-MB-231 [2]): inactive; Activity (MDA-MB-231 [4]): inactive
3 | N=C(CCl)NCCC[C@@H](NC(=O)c1ccccc1)C(N)=O | inactive | Active | > 150 mg/kg | Non-toxic | 33 min | Dose-dependent effect | Active | concentration at 4 h [8]: 10 nM; concentration at 4 h [9]: 10 nM; concentration at 2 h [10]: 21 nM
4 | N=C(CCl)NCCC[C@H](NC(=O)c1ccccc1)C(N)=O | inactive | Active | 75 mg/kg |  | 37 min | Dose-dependent effect | Active | Activity (Mus musculus [13]): Toxic; Activity (Mus musculus [14]): Toxic; Activity (Mus musculus [15]): Toxic; Drug metabolism (Mus musculus [16]): Active; Drug metabolism (Mus musculus [17]): Active; Activity (Mus musculus [18]): Toxic; Activity (Mus musculus [19]): Toxic; Activity (Mus musculus [20]): Toxic; Activity (Mus musculus [21]): Toxic
